From ChEMBL document CHEMBL1135690, “Benzodiazepine receptor ligands. 7. Synthesis and pharmacological evaluation of new 3-esters of the 8-chloropyrazolo[5,1-c][1,2,4]benzotriazine 5-oxide. 3-(2-Thienylmethoxycarbonyl) derivative: an anxioselective agent in rodents” (J Med Chem, 2002) come the findings set out here.

The target in assay [1] is GABA-A receptor; anion channel (Homo sapiens) (UniProt P14867+P47870+P18507+P28472+P48169+Q99928+Q9UN88+P34903+O00591+O14764+Q8N1C3+P18505+P78334+P47869+P31644+Q16445). Put plainly: Percent inhibition [3H]Ro-151788 binding to Benzodiazepine receptor from bovine brain membrane at 10 uM. Particulars: Bos taurus, target entry is the homologue from another species.
The target in assay [2] is GABA-A receptor; anion channel. Further details: species or system Bos taurus.
In assay [3] the test system is Mus musculus. Put plainly: Percent anticonvulsant activity against pentylenetetrazole (PTZ)-induced attacks at 10 mg/kg peroral dose. The format is functional. The settings on record: route oral. In short, it runs like this: (§1)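 Male CD-1 mice dosed po in 1% carboxymethylcellulose, 30 min before PTZ (90 mg/kg sc, in 0.9% saline). Occurrence of clonic generalized convulsions noted over 30 min; χ² analysis vs control mice.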

In assay [4] the test system is Mus musculus. In words: Percent anticonvulsant activity against pentylenetetrazole (PTZ)-induced attacks at 100 mg/kg peroral dose. In kind it is functional. Particulars: route oral. In a few lines:
as §1

Assay [5] concerns Mus musculus. Put plainly: Percent anticonvulsant activity against pentylenetetrazole (PTZ)-induced attacks at 3 mg/kg peroral dose. In kind it is functional. The settings on record: route oral. In short, it runs like this: as §1
Assay [6] concerns Mus musculus. Put plainly: Percent anticonvulsant activity against pentylenetetrazole (PTZ)-induced attacks at 30 mg/kg peroral dose. Particulars: route oral. The format is functional. In short, it runs like this:
as §1

The subject of assay [7] is Mus musculus. Put plainly: Anxiolytic activity in mice using light-dark box and % time spent in light was reported at 10 mg/kg peroral dose. In kind it is functional. Particulars: route oral. In short, it runs like this: (§2)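 Male CD-1 mice (22–24 g) given drug po in 1% carboxymethylcellulose (10 mL/kg). Each mouse placed in the centre of the lighted area facing away from the dark compartment and allowed to explore for 5 min; time spent in the illuminated side and number of transfers between compartments recorded. Tests run between 10:00 and 15:00.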

Assay [8] relates to Mus musculus. Put plainly: Anxiolytic activity in mice using light-dark box and % time spent in light was reported at 100 mg/kg peroral dose. The settings on record: route oral. In kind it is functional. In a few lines:
as §2

Assay [9] deals with Mus musculus. In words: Anxiolytic activity in mice using light-dark box and % time spent in light was reported at 30 mg/kg peroral dose. The format is functional. Particulars: route oral. In a few lines: as §2
In assay [10] the test system is Mus musculus. In words: Motor coordination of mouse as number of falls in 30 sec was reported after 10 mg/kg peroral dose using rotarod test. The format is functional. The settings on record: route oral. In a few lines:
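Male CD-1 mice are dosed po in 1% CMC (flumazenil ip). Falls from a rota rod turning at 24 rpm are counted over 30 s, 25 min after drug administration, and compared with vehicle-treated mice. Means ± SEM.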
(In the rotarod test animals must keep their balance on a rotating rod.)

Assay [11] relates to Mus musculus. Put plainly: Motor coordination of mouse as number of falls in 30 sec was reported after 100 mg/kg peroral dose using rotarod test. The format is functional. Particulars: route oral. In short, it runs like this: (§3)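 Male CD-1 mice dosed po (suspension in 1% carboxymethylcellulose, 10 mL/kg). Rota rod turning at 24 rpm; falls from the rod counted over 30 s, 25 min after drug administration.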

For assay [12], the system named is Mus musculus. In words: Motor coordination of mouse as number of falls in 30 sec was reported after 3 mg/kg peroral dose using rotarod test. Particulars: route oral. The format is functional. In short, it runs like this: as §3
Assay [13] deals with Mus musculus. Put plainly: Motor coordination of mouse as number of falls in 30 sec was reported after 30 mg/kg peroral dose using rotarod test. In kind it is functional. Particulars: route oral. In a few lines: as §3
Assay [14] deals with Mus musculus. In words: Anxiolytic activity in mice using light-dark box and no. of transfers between compartments were reported at 100 mg/kg peroral dose. The format is functional. Particulars: route oral. In a few lines:
as §2

Assay [15] concerns Mus musculus. In words: Anxiolytic activity in mice using light-dark box and no. of transfers between compartments were reported at 30 mg/kg peroral dose. In kind it is functional. Particulars: route oral. In short, it runs like this:
as §2

Assay [16] has as its system Mus musculus. In words: Anxiolytic activity in mice using light-dark box and no. of transfers between compartments were reported at 10 mg/kg peroral dose. In kind it is functional. The settings on record: route oral. In a few lines:
as §2

Assay [17] can be described thus: Displacement of [3H]Ro-151788 from rat GABA-A receptor alpha-5-beta-3-gamma-2 subunits expressed in HEK293 cells. The format is cell-based. In short, it runs like this:
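Recombinant rat GABA-A subtypes are stably expressed in HEK293 cells grown in MEM/EBSS with 10% FCS at 37 °C. Membranes are made in 10 mM potassium phosphate pH 7.4 and resuspended with 100 mM KCl. Incubation uses 1–2 nM [3H]Ro15-1788 with compound at 10^-9–10^-5 M (≥6 concentrations), 1 h at 4 °C. […] Ki comes from Cheng–Prusoff, n=5, in triplicate.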
(In general: Displacement assays read how much labelled ligand stays bound in the presence of the test substance.)

One may read the inhibition as the percentage by which the read-out fell short of the control. As to `O=C(Cc1cnn2c1n[n+]([O-])c1ccc(Cl)cc12)Oc1ccccc1`, in [1], the inhibition was determined as 79%.

By Ki is commonly meant a measure of affinity in units of concentration, obtained from inhibition or displacement. Lower therefore signals tighter binding. Compound `O=C(OCc1ccoc1)c1cnn2c1n[n+]([O-])c1ccc(Cl)cc12` returned a Ki in [2] of 11.4 nM. The Activity with Mus musculus [3] came out at 20%; in the assay with Mus musculus [4] it was 36.4%; with Mus musculus [5], 0%; in the assay with Mus musculus [6] it was 30%; in the assay on Mus musculus [7], 118.95%; in the assay on Mus musculus [8], 127.18%. The Activity in the assay on Mus musculus [9] came to 132.27%. For the same compound, the No. of falls is given as 0.2 in the assay on Mus musculus [10], 0.18 in the assay with Mus musculus [11], 0.14 with Mus musculus [12] and 0.1 with Mus musculus [13]. Besides, the values for the No. of transfers in the assay on Mus musculus [14], with Mus musculus [15] and in the assay with Mus musculus [16] were 19.7, 20.4 and 16.57, respectively.

For the compound `COc1ccccc1COC(=O)C1C=NN2c3cc(Cl)ccc3[N+]([O-])=NC12` (stereo unspecified), in assay [1], the inhibition stood at 100%. Besides, the affinity in assay [2] corresponds to a Ki of 1 nM.

Compound `Cc1ccc(-c2nc3ccc(C)cn3c2CC(=O)N(C)C)cc1` [ZOLPIDEM] came in with a Ki in assay [17] greater than 1000 nM.

As to `O=C(OCc1ccncc1)c1cnn2c1n[n+]([O-])c1ccc(Cl)cc12`, the inhibition in assay [1] was 100%. This compound also registered a Ki in assay [2] of 44 nM.

`CC(C)OC(=O)c1cnn2c1n[n+]([O-])c1ccc(Cl)cc12` came in with an inhibition in assay [1] of 97%. The compound also returned a Ki in [2] of 272 nM.

Take `COc1ccccc1COC(=O)Cc1cnn2c1n[n+]([O-])c1ccc(Cl)cc12`: the inhibition in assay [1] was 50%.

Turning to `O=C(OCc1ccsc1)c1cnn2c1n[n+]([O-])c1ccc(Cl)cc12`, the inhibition in assay [1] stood at 97%.

Consider `COc1ccccc1OC(=O)CC1C=NN2c3cc(Cl)ccc3[N+]([O-])=NC12` (stereo unspecified), for which, in [1], the inhibition is 88%. This compound came in with an inhibition constant (Ki) in [2] of 171 nM.

Consider `CN1C(=O)CN=C(c2ccccc2)c2cc(Cl)ccc21.O=C(OCc1cccs1)c1cnn2c1n[n+]([O-])c1ccc(Cl)cc12`, for which, in the assay with Mus musculus [5], the Activity is 50%. In addition, the No. of falls in the assay with Mus musculus [12] stood at 0.3.

In the assay on Mus musculus [3], `CN1C(=O)CN=C(c2ccccc2)c2cc(Cl)ccc21.O=C(OCc1ccoc1)c1cnn2c1n[n+]([O-])c1ccc(Cl)cc12` came in with an Activity of 88.9%. In the assay on Mus musculus [10], this compound displayed a No. of falls of 0.44.

In the case of `O=C(Cc1cnn2c1n[n+]([O-])c1ccc(Cl)cc12)OCc1ccsc1`, the inhibition in assay [1] was 45%.

Consider `O=C(Cc1cnn2c1n[n+]([O-])c1ccc(Cl)cc12)OCc1cccs1`, for which the inhibition in assay [1] worked out at 35%.

Compound `O=C(OCc1cccs1)c1cnn2c1n[n+]([O-])c1ccc(Cl)cc12` yielded an inhibition in assay [1] of 93%.

Turning to `O=C(OCc1ccco1)c1cnn2c1n[n+]([O-])c1ccc(Cl)cc12`, in assay [1], the inhibition turned out to be 100%.

Compound `CCOC(=O)Cc1cnn2c1n[n+]([O-])c1ccc(Cl)cc12` had an inhibition in assay [1] of 53%.
